Reference: ChEMBL document CHEMBL1275434, “In vitro evaluation of CBR-2092, a novel rifamycin-quinolone hybrid antibiotic: studies of the mode of action in Staphylococcus aureus” (Antimicrob Agents Chemother, 2008)
Values after ≈ are worked out from the molar mass of the structure shown.

Key:
Staphylococcus aureus [1] = test: Activity at Staphylococcus aureus wild-type DNA topoisomerase 4 subunit ParC
Outline: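 Recombinant S. aureus topoisomerase IV (wild-type ParC with ParE; specific activity 25 to 30 U per μg). Stopped with SDS/proteinase K. Linear DNA quantified on gel; CC50 is the mean of two or more assays.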

Staphylococcus aureus [2] = test: Activity at Staphylococcus aureus DNA topoisomerase 4 subunit ParC S80F mutant
Staphylococcus aureus [3] = test: Activity at Staphylococcus aureus wild-type GyrA
Outline: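 Recombinant S. aureus gyrase (wild-type GyrA with His-tagged GyrB; 250 U per μg). SDS/proteinase K stop. Gel quantitation of linear cleavage product gave CC50, the mean of two or more assays.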

[4] = tested on: DNA gyrase subunit A (Staphylococcus aureus), P20831 [S84L]; test: Activity at Staphylococcus aureus wild-type GyrA S84L mutant
Staphylococcus aureus [5] = test: Antimicrobial activity against Staphylococcus aureus CB190 by broth microdilution method; type: functional
Staphylococcus aureus [6] = test: Antimicrobial activity against Staphylococcus aureus CB811 harboring quinolone-resistant gyrA S84L mutant gene by broth microdilution method; type: functional
Outline: (§1)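 CLSI broth microdilution MIC in cation-adjusted Mueller-Hinton (MHII) broth supplemented with 0.002% (vol/vol) polysorbate 80, included to limit compound loss to plastic surfaces.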

Staphylococcus aureus [7] = test: Antimicrobial activity against Staphylococcus aureus CB808 harboring quinolone-resistant parC S80F mutant gene by broth microdilution method; type: functional; outline: as §1
Staphylococcus aureus [8] = test: Antimicrobial activity against Staphylococcus aureus CB814 harboring fluoroquinolone-resistant gyrA S84L and parC S80F mutant genes by broth microdilution method; type: functional; outline: as §1
Staphylococcus aureus [9] = test: Antimicrobial activity against Staphylococcus aureus CB370 harboring rifampin-resistant rpoB H481Y mutant gene by broth microdilution method; type: functional; outline: as §1
Staphylococcus aureus [10] = test: Antimicrobial activity against Staphylococcus aureus CB812 harboring rpo B H481Y and gyrA S84L mutant genes by broth microdilution method; type: functional; outline: as §1
Staphylococcus aureus [11] = test: Antimicrobial activity against Staphylococcus aureus CB809 harboring rpoB H481Y and parC S80F mutant genes by broth microdilution method
Staphylococcus aureus [12] = test: Antimicrobial activity against Staphylococcus aureus CB815 harboring rpoB H481Y, gyrA S84L and parC S80F mutant genes by broth microdilution method

SMILES: COc1c(N2CCNC(C)C2)c(F)cc2c(=O)c(C(=O)O)cn(C3CC3)c12 (configuration not stated) [GATIFLOXACIN]
- CC50 (Staphylococcus aureus [1]): 0.22 µM
- CC50 (Staphylococcus aureus [2]): 13 µM
- CC50 (Staphylococcus aureus [3]): 0.7 µM
- CC50 [4]: 18 µM
- MIC (Staphylococcus aureus [5]): 0.06 µg/mL (≈ 0.16 µM)
- MIC (Staphylococcus aureus [6]): 0.12 µg/mL (≈ 0.32 µM)
- MIC (Staphylococcus aureus [7]): 0.25 µg/mL (≈ 0.666 µM)
- MIC (Staphylococcus aureus [8]): 8 µg/mL (≈ 21.3 µM)
- MIC (Staphylococcus aureus [9]): 0.06 µg/mL (≈ 0.16 µM)
- MIC (Staphylococcus aureus [10]): 0.12 µg/mL (≈ 0.32 µM)
- MIC (Staphylococcus aureus [11]): 0.25 µg/mL (≈ 0.666 µM)
- MIC (Staphylococcus aureus [12]): 8 µg/mL (≈ 21.3 µM)
